Source: PubChem BioAssay (several laboratories)
SENP7 block = blocks the human protease SENP7. inhibition, % at 5 µM. recombinant SENP7, Z-RLRGG-aminoluciferin luminescence, 40 min. AID 434973. hit rate 1.5% among 330,000;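 active = inhibition above about 50% at the single test dose, limit read from the data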;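 also: plate controls were DMSO with enzyme for no effect and no enzyme buffer wells for full effect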
SENP8 block-1 = inhibitors of human SENP8 protease; purified SENP8, Z-RLRGG-aminoluciferin cleavage, luminescence; inhibition, % at 10 µM; hit rate 1.2% among 330,000; in the data active = inhibition above about 50%
SENP6 block = inhibitors of human SENP6 protease. Q9GZR1. hit rate 1.8% among 330,000. Recombinant SENP6 catalytic domain, aminoluciferin luminescence. inhibition, % at 10 µM;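 active = inhibition above about 50% at the single tested dose, limit read from the data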;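 also: plate controls were DMSO wells with enzyme for no effect and DMSO wells lacking enzyme for full effect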
Target sequence (Q9GZR1 628-1112 limits assumed): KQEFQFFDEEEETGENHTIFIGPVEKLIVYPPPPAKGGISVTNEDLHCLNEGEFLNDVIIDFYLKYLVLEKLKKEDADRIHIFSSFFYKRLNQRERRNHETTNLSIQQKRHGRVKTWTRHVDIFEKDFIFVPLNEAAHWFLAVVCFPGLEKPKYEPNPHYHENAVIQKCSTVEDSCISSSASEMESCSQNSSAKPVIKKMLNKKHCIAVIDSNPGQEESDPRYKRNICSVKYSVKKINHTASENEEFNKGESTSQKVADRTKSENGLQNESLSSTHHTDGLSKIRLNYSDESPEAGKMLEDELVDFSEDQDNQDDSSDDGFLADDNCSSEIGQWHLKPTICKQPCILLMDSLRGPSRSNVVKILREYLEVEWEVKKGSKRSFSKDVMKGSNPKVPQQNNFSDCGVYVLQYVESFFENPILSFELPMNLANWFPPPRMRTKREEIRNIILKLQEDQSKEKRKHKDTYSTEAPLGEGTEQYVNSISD
SENP8 block-2 = SENP8 (human) protease inhibition; recombinant SENP8, Nedd8 substrate fluorescence; inhibition, % at 20 µM; hit rate 0.64% among 360,000; in the data active = inhibition mostly above about 40%, no sharp cut-off; inactive = mostly below about 27%
Platelet DG rel = modulates dense granule release in human platelets; inhibition, %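 (compounds screened at 7.5 µM in platelet-rich plasma)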; human platelet-rich plasma, SFLLRN dense granule ATP release, luminescence; AID 1663; hit rate 0.22% among 300,000;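 active = mean replicate score, as percent of positive control, at or above 50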
SENP1 inh = inhibitors of human SENP1 SUMO protease catalytic domain | inhibition, % at 10 µM | recombinant SENP1 catalytic domain, CyPet-SUMO1-YPet FRET cleavage | AID 624204 | Q9P0U3 | hit rate 0.21% among 360,000;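 active = inhibition at least 30% at 10 µM, raw YFP signal under a set limit, fluorescence ratio 0.5 to 1.5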;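 also: 0% = enzyme with DMSO and 100% = no enzyme wells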
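system = hSENP1 catalytic domain, recombinant | reagent = SFCypet-SUMO1-SFYpet substrate at 25 nM | doses = one dose per compound, 10 µM, 0.5% DMSO | incubation = enzyme reaction for 50 min at room temperature, dark | measured by = FRET, CFP and YFP emission | controls = no-enzyme low, enzyme-DMSO high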
SENP8 conf = confirmation of human SENP8 protease inhibitors; shares compounds with SENP7 block; Recombinant SENP8, Z-RLRGG-aminoluciferin luminescence, 60 min; inhibition, % at 12.5 µM; hit rate 40% among 6,200; AID 488912;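 active = mean inhibition across replicates above about 50%, limit read from the data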
SENP6 confirm = confirmation of human SENP6 protease inhibitors | shares compounds with SENP7 block | recombinant SENP6, Z-RLRGG-aminoluciferin luminescence | inhibition, % at 12.5 µM | hit rate 58% among 6,200
SENP7 confirm = confirmation of human SENP7 protease inhibitors | shares compounds with SENP7 block | recombinant SENP7, Z-RLRGG-aminoluciferin luminescence, 40 min | inhibition, % at 12.5 µM | hit rate 69% among 6,200
Casp3 SENP sel = inhibits human caspase-3 in SENP selectivity test; shares compounds with SENP7 block; purified caspase-3, Z-DEVD-aminoluciferin luminescence, 60 min; inhibition, % at 12.5 µM; hit rate 60% among 6,200; AID 488918;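 active = mean inhibition above about 50%, limit read from the data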;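 also: plate controls were enzyme with DMSO for no effect and wells without caspase-3 for full effect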
Luc interf = counter-screen for SENP inhibitors: luminescence interference | shares compounds with SENP7 block | Pre-incubated SENP8/Z-RLRGG-aminoluciferin, luciferase luminescence interference | inhibition, % at 12.5 µM | hit rate 39% among 6,200 | AID 488919;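 active = mean inhibition above about 50% when retested at one dose, limit read from the data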;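 also: plate controls were DMSO wells with completed reaction for no effect and substrate without enzyme for full effect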
The depositor's hits bear a star; nt = not tested or not shown. Only some compounds are listed: those with a hit (about 2.6% of all), similar ones and a draw of the others.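 The calls were made as follows, unless noted: active = mean inhibition above about 50% in the one-dose retest (limit read from the data); inactive = the rest.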

SMILES	SENP7 block	SENP8 block-1	SENP6 block	SENP8 block-2	Platelet DG rel	SENP1 inh	SENP8 conf	SENP6 confirm	SENP7 confirm	Casp3 SENP sel	Luc interf
N#Cc1cccc(NC(=O)CNc2cc(S(=O)(=O)N3CCOCC3)ccc2N2CCCC2)c1	-6	12	4	-9	nt	-2	nt	nt	nt	nt	nt
CC1(C)Cc2c(C#N)c(N)n(-c3ccccc3)c(=S)c2CO1	10	11	4	-136	1	-53	nt	nt	nt	nt	nt
N/C(=N\OC(=O)c1ccc(OCC(F)(F)F)nc1)c1ccc(Cl)cc1	27	-32	-17	2	4	2	nt	nt	nt	nt	nt
COCc1ccc(C(=O)N2CCCC(N3CCN(c4ccc(F)cc4)CC3)C2)o1 (centres undefined)	1	-3	-4	7	4	0	nt	nt	nt	nt	nt
O=C1c2ccccc2C(=O)C1c1ccnc2ccccc12	99*	85*	79*	28	7	-3	84*	89*	100*	94*	21
CCC(C)c1ccc(NC(=O)c2ccco2)cc1 (centres undefined)	74*	70*	85*	8	1	1	79*	78*	94*	71*	67*
CCOC(=O)Nc1ccc(C)cc1NC(=O)OCC	9	0	-6	7	0	1	nt	nt	nt	nt	nt
CCn1c(/N=C/c2c[nH]c3ccccc23)nc2ccccc21	44	53*	72*	13	10	-4	69*	71*	92*	34	79*
CCCCN(C=O)c1c(CC)nc2c(OCC(=O)c3ccc(F)cc3)cccn12	nt	nt	nt	0	nt	-5	nt	nt	nt	nt	nt
COc1ccc(NC(=O)c2ccc3c(c2)OCO3)cc1Cl	93*	83*	80*	17	26	1	5	88*	99*	88*	12
C[C@@H](NC(=O)[C@@H]1CCCN1C(=O)OC(C)(C)C)c1ccccc1	nt	nt	nt	22	nt	2	nt	nt	nt	nt	nt
CC(=O)N=Cc1c(C)c(C#N)c(=O)n(C)c1O	14	10	57*	-16	2	-32	-23	-18	-6	-5	-4
O=C(Nc1ccc2ccccc2c1)c1ccc(Cl)cc1Cl	85*	55*	68*	18	-10	3	0	54*	50*	55*	10
CCN1C(=O)c2cccc3c(S(=O)(=O)Nc4ccccn4)ccc1c23	0	-1	-10	-321	0	-48	nt	nt	nt	nt	nt
O=C(O/N=C(\c1ccccc1)c1ccncc1)c1ccccc1Cl	-1	-13	-38	7	1	3	nt	nt	nt	nt	nt
CCCCNC(=O)C1(C)CCN1Cc1cccc2c(OC)cc(C(=O)OCC)cc12 (centres undefined)	nt	nt	nt	-15	nt	0	nt	nt	nt	nt	nt
CC(=C/c1ccccc1)/C=N/NC(=O)c1cccs1	79*	75*	83*	-22	5	3	42	80*	96*	70*	34
CC(C)CSCC1OC(n2cnc3c(N)nccc32)C(O)C1O (centres undefined)	nt	nt	nt	0	nt	-2	nt	nt	nt	nt	nt
Cc1cccc(Nc2nc(-c3ccc(O)cc3O)cs2)n1	-3	9	26	-1	-6	-4	nt	nt	nt	nt	nt
CCOC(=O)C1CCN(Cc2cnc(Oc3ccc(C(C)(C)C)cc3)s2)CC1	102*	1	4	12	-1	1	3	0	1	1	-2
c1ccc2sc(-c3ccc4c(c3)OCO4)nc2c1	100*	96*	97*	-278	nt	-1	98*	100*	103*	98*	95*
O=C(CN1C(=O)NC2(CCCCCC2)C1=O)NCc1ccccc1Cl	-3	5	-9	12	nt	2	nt	nt	nt	nt	nt
COc1ccc([C@H]2Cc3cc(O)cc(O)c3C(=O)O2)cc1O	90*	88*	95*	-121	nt	-6	89*	88*	98*	90*	91*
COc1cccc(CNc2nc3cc(-c4ccccc4)sc3c(=O)n2C)c1	nt	nt	nt	-125	nt	1	nt	nt	nt	nt	nt
O=C(O)c1ccc(Nc2nc(-c3ccccc3)cs2)cc1	65*	50	84*	-72	2	0	72*	70*	90*	63*	80*
SMILES	SENP7 block	SENP8 block-1	SENP6 block	SENP8 block-2	Platelet DG rel	SENP1 inh	SENP8 conf	SENP6 confirm	SENP7 confirm	Casp3 SENP sel	Luc interf
Cc1ccc([N+](=O)[O-])cc1N/C=C1\CCc2ccccc2C1=O	33	9	79*	-56	-1	4	5	1	-12	1	-5
CCOc1ccc(NC(=O)c2cnccn2)cc1	39	-5	36	14	6	2	nt	nt	nt	nt	nt
COc1ccc(C(=O)c2c(C(F)(F)F)oc3c2C(=O)c2ccccc2C3=O)cc1	27	47	70*	81*	2	4	27	70*	15	72*	-6
CCOC(=O)c1cc2c(=O)c3ccccc3oc2nc1C	58*	44	58*	7	9	4	42	43	67*	74*	19
Cc1noc(C)c1C(=O)Nc1nc2ccc(Cl)cc2s1	94*	95*	96*	-48	-13	1	92*	96*	101*	93*	66*
O=C(O)c1ccc(N/N=C/C(Br)=C/c2ccccc2)cc1	83*	96*	101*	-42	-1	-33	99*	100*	103*	85*	96*
CCOC(=O)[C@@H]1[C@H]2COc3cc(OC)ccc3[C@@H]2N2C(=O)N(c3ccccc3)C(=O)[C@]12C	0	1	-2	6	nt	2	nt	nt	nt	nt	nt
Cc1cc(NC(=O)c2noc3c2CCc2ccccc2-3)no1	-2	-28	-29	8	2	0	nt	nt	nt	nt	nt
Cc1ccc(C(=O)Nc2ccc3c(c2)OCCO3)c(Cl)c1	85*	78*	89*	10	10	2	81*	79*	94*	87*	82*
COc1cccc(C(C(=O)NC2CCCC2)N2CCN(c3cc(C)ccc3C)CC2)c1OC (centres undefined)	nt	nt	nt	13	nt	2	nt	nt	nt	nt	nt
COc1cccc(N=NC2C(=O)N(C(N)=S)N=C2C)c1 (centres undefined)	68*	79*	85*	25	-1	2	71*	86*	98*	91*	42
